STAT3 inh: reduces IL-6 driven STAT3 reporter signal; AID 862; inhibition, % at 5.5 µM; U3A cells, IL-6 STAT3-luciferase reporter, luminescence; host cell line lacks STAT1; actives 0.89% (n = 190,000);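 active = inhibition above the mean inhibition across all screened compounds plus 3 SD, cut at about 44% in these data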;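 also: 0% = DMSO only wells and 100% = 100 µM nifuroxazide control wells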
STAT1 inh-1: STAT1 signaling inhibition; inhibition, % at 5.5 µM; AID 920; NIH 3T3 STAT1-luciferase reporter, IFN-gamma, luminescence; actives 0.35% (n = 200,000);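 active = inhibition above a set limit, the mean inhibition across all tested compounds plus 3 SD, cut at about 34% in these data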;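 also: 0% = IFN-gamma with DMSO and 100% = IFN-gamma with 300 µM nifuroxazide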
APP 5'UTR act: activates APP 5'UTR luciferase reporter. actives 1% (n = 190,000). activation, % at 2 µM. SH-SY5Y APP 5'UTR luciferase reporter, luminescence; zero percent = DMSO vehicle wells;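 active = activation above a set limit, based on mean plus 3 SD of controls, cut at about 140% in these data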
STAT3 activator: activators of IL-6 induced STAT3 signaling. U3A cells, IL-6 STAT3-luciferase reporter, luminescence; 100% = signal with IL-6 EC80 alone. activation (% of control), % at 5.6 µM. actives 0.91% (n = 190,000). AID 871;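 active = activation above the screen-wide mean of compound activation plus 3 SD, cut at about 130% in these data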;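 also: 0% = background luminescence of wells with medium and substrate only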
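Test system: human U3A cells carrying STAT3-luciferase construct; control set: IL-6-only wells as 100% reference; timing: compound pre-incubation 1 h before IL-6, then 6 h stimulation at 37 °C; also added: IL-6 stimulus at 33 ng/mL final; evaluation: % activation versus median of IL-6-stimulated wells; detection: reporter luminescence signal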
STAT1 activator: activators of IFN-gamma induced STAT1 signaling | activation (% of control), % at 5.5 µM | actives 2.6% (n = 200,000) | AID 932 | NIH 3T3 STAT1-luciferase reporter, luminescence; 100% = IFN-gamma alone, no compound;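 active = activation above the screen-wide mean activation plus 3 SD, cut at about 130% in these data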;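 also: raw ratio to IFN-gamma control signal so 100% means no change and 0% no light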
NF-kB expr up: raises NF-kB expression in human neuronal cells; NF-kB reporter expression; hits give high values; fold change at 12.5 µM; actives 1.6% (n = 190,000); in the data active = fold change above about 3.3
STAT1 inh-2: STAT1 inhibition, confirmation assay. actives 55% (n = 200). inhibition, % at 5.5 µM. NIH 3T3 STAT1-luciferase reporter, IFN-gamma, luminescence. shares compounds with STAT1 inh-1. AID 1263;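 active = triplicate mean inhibition exceeding the hit cutoff computed for the primary STAT1 screen, cut at about 35% in these data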;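 also: 0% = DMSO with IFN-gamma and 100% = 300 µM nifuroxazide with IFN-gamma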
NFkB inh STAT1ct: counter-screen for STAT1 inhibitors: NF-kappaB inhibition | AID 1303 | actives 30% (n = 200) | inhibition, % at 5.7 µM | shares compounds with STAT1 inh-1 | HEK293T NF-kB luciferase reporter, TNF-alpha induced, luminescence;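 active = inhibition above the mean of solvent-only control wells plus 3 SD of those wells, cut at about 15% in these data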;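 also: 0% = DMSO with TNF-alpha and 100% = MG-132 control with TNF-alpha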
STAT3 inh 2: STAT3 inhibition in STAT1 inhibitor counter-screen; shares compounds with STAT1 inh-1; inhibition, % at 5.7 µM; AID 1310; actives 20% (n = 200); U3A cells, IL-6 STAT3 luciferase reporter, luminescence; cells lacking STAT1;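 active = inhibition above the mean of solvent-only control wells plus 3 SD, set per campaign, cut at about 25% in these data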;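 also: 0% = IL-6 plus DMSO and 100% = IL-6 plus nifuroxazide control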
Numbers without * were called inactive; · = no result shown. The list is not random: actives were taken first. Their share in the collection is about 4.9%.

SMILES	STAT3 inh	STAT1 inh-1	APP 5'UTR act	STAT3 activator	STAT1 activator	NF-kB expr up	STAT1 inh-2	NFkB inh STAT1ct	STAT3 inh 2
O=C1c2ccccc2C(=O)N1CSc1ncccn1	8	-7	-1	97	105	1.3	·	·	·
CCCCC(=O)N/N=C(C)/C=C/c1ccccc1F	6	45*	18	99	58	1.2	14	-11	-37
O=C(CSCC(=O)Nc1nc(-c2ccc3c(c2)OCO3)cs1)Nc1nccs1	·	0	29	·	99	1.2	·	·	·
O=C(Nc1ccc(NC(=O)c2ccco2)nc1)c1ccccn1	30	-28	106	78	128	2.8	·	·	·
Cc1csc2cc(-c3cccc([N+](=O)[O-])c3)c(-c3cccc([N+](=O)[O-])c3)c[n+]12	2	-3	1	100	102	1.2	·	·	·
CC1=NC(=O)C(N=Nc2ccccc2C(=O)O)N1c1ccccc1 (configuration not stated)	0	65*	10	103	39	0.86	50*	16*	-8
COc1ccc(CCNC(=O)Cn2c(=O)n(-c3cc(F)ccc3F)c(=O)c3sccc32)cc1OC	8	53*	4	97	51	0.77	34	3	7
C/C(=N/OCO/N=C(\C)c1ccccc1)c1ccccc1	-7	1	2	106	99	1.1	·	·	·
CS(=O)(=O)N1N=C(c2cccs2)CC1c1ccccc1O (configuration not stated)	0	-2	19	102	100	0.81	·	·	·
CCOC(=O)N1CCN(c2ncnc3c2[nH]c2ccc(OC)cc23)CC1	17	53*	5	91	51	0.52	44*	21*	-24
COc1cc(OC)cc(-c2nc3ccccc3c(=O)o2)c1	2	0	8	101	100	1.2	·	·	·
Cc1ccc(NC(=O)C(=O)NCCN2CCN(S(C)(=O)=O)CC2)cc1C	8	3	0	96	96	1.1	·	·	·
COc1ccc(NC(=O)c2ccc(-c3ccccc3)cc2)cc1S(=O)(=O)N1CCOCC1	31	38*	3	75	65	0.99	47*	29*	15
CCOC(=O)c1ccc(CC(=O)c2ccc(O)cc2O)o1	25	51*	21	82	53	0.77	46*	32*	-35
COCC(C)NC(=O)c1noc2c1CCc1cc(OC)ccc1-2 (configuration not stated)	-6	-21	42	109	117	2.4	·	·	·
CCOC(=O)C1CCN(CC(=O)Nc2c(C(=O)OC)[nH]c3ccc(Cl)cc23)CC1	40	37*	-9	70	66	0.41	33	3	29*
O=C(O)c1ccc(Nc2ncc([N+](=O)[O-])cc2[N+](=O)[O-])cc1	2	0	28	103	99	0.93	·	·	·
CC(=O)c1ccc(NC(=O)Nc2ccncc2)cc1	19	0	19	90	100	0.8	·	·	·
C/C=C/C(=O)OCC(=O)Nc1ccc(SC(F)F)cc1	10	1	-14	98	98	1	·	·	·
CC(C)C(=O)Nc1ccc(-c2nc3ccccc3c(=O)o2)cc1	21	38*	6	86	64	0.77	19	14	2
Cc1ccc(C)c(NC(=O)CN(C)C(=O)c2nn(C)c(=O)c3ccccc23)c1	-4	7	-7	105	94	0.97	·	·	·
CCOC(=O)N1CCN(C(=O)c2ccc3c(=O)n(-c4ccccc4F)c(=S)[nH]c3c2)CC1	17	40*	16	89	63	0.83	13	-12	0
COc1cccc(CNc2ncnc3cc(Cl)ccc23)c1	13	41*	-9	90	61	0.89	32	7	3
Nc1nnnn1/N=C/c1ccc(O)cc1	-2	-6	·	102	108	1.2	·	·	·
O=C(O)CCCCCn1c(SCc2cc(=O)n3ccccc3n2)nc2ccsc2c1=O	12	-1	-15	93	101	0.92	·	·	·
SMILES	STAT3 inh	STAT1 inh-1	APP 5'UTR act	STAT3 activator	STAT1 activator	NF-kB expr up	STAT1 inh-2	NFkB inh STAT1ct	STAT3 inh 2
Cc1sc(-c2ccncc2)nc1OC(=O)c1ccc(F)cc1F	4	51*	-6	98	51	1	27	10	7
Cc1ccc(S(=O)(=O)NC(=O)NCCc2ccccc2)cc1	13	2	-2	93	99	·	·	·	·
CC(C)OC(=O)c1cccnc1SCC(=O)N(C)c1ccccc1	6	6	-18	99	95	0.99	·	·	·
COCCN(C(=O)CCc1ccccc1OC)c1nnc(-c2cccnc2)s1	14	10	22	92	90	0.78	·	·	·
COC(=O)c1ccc(NC(=O)Nc2ccc3c(c2)nc(C)n3C)cc1	25	-21	17	80	117	1.1	·	·	·
CC(C)(C)NC(=O)COC(=O)c1ccc(Cl)c(S(N)(=O)=O)c1	1	-8	2	100	106	1.3	·	·	·
COc1cc(/C=C/C(=O)OCC(=O)NC(=O)NC(C)C)cc(S(=O)(=O)N2CCc3ccccc32)c1OC	13	59*	10	91	45	1	46*	18*	-4
COc1cc(C(=O)OCC(=O)Nc2sccc2C(N)=O)cc(OC)c1OC	28	42*	-8	80	60	0.86	-4	0	6
Clc1ccc(C[n+]2cc(-c3ccccc3)n3c2CCCCC3)c(Cl)c1	26	40*	8	79	63	1	28	-9	26*
CCOC(=O)N1CCN(C(=O)c2ccc(CSc3ccc(Cl)cc3)cc2)CC1	18	38*	17	88	65	0.75	39*	10	24
N#CC(C#N)=C(Nc1ccc(F)cc1)SCc1cccc(Br)c1	33	39*	-1	72	65	0.5	52*	16*	43*
CC(C)(C)C1CCc2c(sc(NC(=O)c3cccs3)c2C(N)=O)C1 (configuration not stated)	8	54*	-5	94	51	0.82	-58	-6	-21
CCOC(=O)N1CCC(N2C(=O)c3ccccc3C2Nc2cccnc2)CC1 (configuration not stated)	3	34*	6	98	69	0.78	28	5	6
Cc1ccc(Nc2nnc(SCC(=O)Nc3cccnc3Cl)s2)cc1C	2	9	12	99	91	1.1	·	·	·

Compound activity from PubChem BioAssay.
